Laboratory results: ChEMBL document CHEMBL1146566, “Antioxidant chalcone glycosides and flavanones from Maclura (Chlorophora) tinctoria” (J Nat Prod, 2003)
Calls of active or inactive are those of the source. The rule behind the calls is not given here.

Legend:
[1] = Antioxidant activity assessed as autoxidation of linoleic acid by beta-carotene autoxidation assay; assay type: functional
Outline: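 Linoleic acid (20 mg), Tween 20 (200 mg) and β-carotene (2 mg in 10 mL CHCl3) mixed, CHCl3 removed, 50 mL oxygen-saturated water added. Samples oxidised at 50 °C for 3 h, A470 read at intervals. AA = [1 − (A0 − At)/(A00 − A0t)] × 100 versus no-compound control, reported at 60 and 120 min; BHT as control substance.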

[2] = Antioxidant activity assessed as trolox equivalents of ABTS radical scavenging activity by TEAC assay; assay type: functional
Outline: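 ABTS radical cation made from 7 mM ABTS and 2.45 mM potassium persulfate, 12 h dark at room temperature, diluted in PBS pH 7.4 to A734 0.70, equilibrated at 30 °C. Samples in methanol at 0.3–2 mM stock levels, 10 μL plus 1 mL ABTS. % inhibition of A734 versus methanol blank plotted against concentration, in triplicate. TEAC = Trolox concentration equivalent to 1 mM compound; quercetin as reference.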

Compound: CC(=O)O[C@H]1[C@H](Oc2ccc(C(=O)/C=C/c3ccc(O)cc3)c(O)c2O)O[C@H](COC(=O)/C=C/c2ccccc2)[C@@H](O)[C@@H]1O
- Activity [1]: Active
- Activity [2]: 1.6 mM

Compound: O=c1c(O)c(-c2ccc(O)c(O)c2)oc2cc(O)cc(O)c12
- Activity [2]: 2.6 mM

Compound: O=C1C[C@@H](c2ccc(O)cc2)Oc2cc(O)cc(O)c21
- Activity [2]: 0.77 mM

Compound: CC(=O)OC[C@H]1O[C@@H](Oc2ccc(C(=O)/C=C/c3ccc(O)cc3)c(O)c2O)[C@H](OC(=O)/C=C/c2ccc(O)cc2)[C@@H](O)[C@@H]1O
- Activity [1]: Active
- Activity [2]: 1.71 mM

Compound: CC(C)=CCc1c(O[C@@H]2O[C@H](CO)[C@@H](O)[C@H](O)[C@H]2O)ccc(C(=O)/C=C/c2ccc(O)cc2)c1O
- Activity [1]: Active
- Activity [2]: 2.26 mM

Compound: O=C1C[C@@H](c2ccc(O[C@@H]3O[C@H](CO)[C@@H](O)[C@H](O)[C@H]3O)cc2)Oc2cc(O)cc(O)c21
- Activity [2]: 0.782 mM

Compound: O=C(/C=C/c1ccc(O)cc1)O[C@H]1[C@H](Oc2ccc(C(=O)/C=C/c3ccc(O)cc3)c(O)c2O)O[C@H](CO)[C@@H](O)[C@@H]1O
- Activity [1]: Active
- Activity [2]: 1.93 mM

Compound: O=C1C[C@@H](c2ccc(O)c(O)c2)Oc2cc(O[C@@H]3O[C@H](CO)[C@@H](O)[C@H](O)[C@H]3O)cc(O)c21
- Activity [2]: 1.26 mM
